Reference: ChEMBL document CHEMBL5661979, “Pharmacological inhibition of BMK1 suppresses tumor growth through promyelocytic leukemia protein” (Cancer Cell, 2010)

Assays:
[1] = biological target: Calcium/calmodulin-dependent protein kinase type 1D (Homo sapiens, UniProt Q8IU85); test: Inhibition of CAMK1d in human HeLa cells lysate pre incubated for 15 mins followed by ATP acyl phosphate probe addition and measured after 10 mins by LC-MS/MS analysis; assay type: subcellular
In short: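 KiNativ-type profiling in HeLa lysate (5 mg/mL total protein). Lysate preincubated 15 min with inhibitor at 50, 10, 2, 0.8 or 0 μM, then ATP or ADP acylphosphate probe added (5 μM final) for 10 min. Reaction stopped with urea and analysed by targeted MS, using up to four fragment ions per kinase peptide-probe conjugate. % inhibition calculated against untreated lysate. Duplicate reactions.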

[2] = biological target: Serine/threonine-protein kinase Chk1 (Homo sapiens, UniProt O14757); test: Inhibition of CHK1 in human HeLa cells lysate pre incubated for 15 mins followed by ATP acyl phosphate probe addition and measured after 10 mins by LC-MS/MS analysis; assay type: subcellular
Chain of Serine/threonine-protein kinase Chk1 (O14757 whole entry): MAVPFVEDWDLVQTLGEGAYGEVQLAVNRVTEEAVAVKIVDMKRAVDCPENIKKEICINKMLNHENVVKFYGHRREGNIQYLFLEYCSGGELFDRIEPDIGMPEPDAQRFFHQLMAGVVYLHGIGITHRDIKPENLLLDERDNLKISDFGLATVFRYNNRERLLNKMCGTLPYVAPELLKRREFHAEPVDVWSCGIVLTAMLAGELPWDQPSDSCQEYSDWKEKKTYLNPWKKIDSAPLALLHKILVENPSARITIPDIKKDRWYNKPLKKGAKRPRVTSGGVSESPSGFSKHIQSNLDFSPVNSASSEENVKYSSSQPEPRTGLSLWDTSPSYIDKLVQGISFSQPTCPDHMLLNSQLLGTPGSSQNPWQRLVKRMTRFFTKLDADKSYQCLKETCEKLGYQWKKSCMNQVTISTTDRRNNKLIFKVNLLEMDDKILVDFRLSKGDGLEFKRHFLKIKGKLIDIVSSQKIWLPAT

[3] = Inhibition of CDK5/PRKX/PRKY in human HeLa cells lysate pre incubated for 15 mins followed by ADP acyl phosphate probe addition and measured after 10 mins by LC-MS/MS analysis; assay type: subcellular
In short: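 KiNativ profiling in HeLa lysate (5 mg/mL total protein). Lysate incubated 15 min with inhibitor at 50, 10, 2, 0.8 or 0 μM. ATP or ADP acylphosphate probe then added (5 μM final) and reacted 10 min. Reaction stopped with urea and analysed by targeted MS, using up to four fragment ions per kinase peptide-probe conjugate. % inhibition taken against untreated lysate. Run in duplicate.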

[4] = biological target: Calcium/calmodulin-dependent protein kinase type II subunit delta (Homo sapiens, UniProt Q13557); test: Inhibition of CamK2d in human HeLa cells lysate at 50 uM pre incubated for 15 mins followed by ADP acyl phosphate probe addition and measured after 10 mins by LC-MS/MS analysis relative to control; assay type: subcellular; conditions: time 25.0 min
Chain of Calcium/calmodulin-dependent protein kinase type II subunit delta (Q13557 whole entry): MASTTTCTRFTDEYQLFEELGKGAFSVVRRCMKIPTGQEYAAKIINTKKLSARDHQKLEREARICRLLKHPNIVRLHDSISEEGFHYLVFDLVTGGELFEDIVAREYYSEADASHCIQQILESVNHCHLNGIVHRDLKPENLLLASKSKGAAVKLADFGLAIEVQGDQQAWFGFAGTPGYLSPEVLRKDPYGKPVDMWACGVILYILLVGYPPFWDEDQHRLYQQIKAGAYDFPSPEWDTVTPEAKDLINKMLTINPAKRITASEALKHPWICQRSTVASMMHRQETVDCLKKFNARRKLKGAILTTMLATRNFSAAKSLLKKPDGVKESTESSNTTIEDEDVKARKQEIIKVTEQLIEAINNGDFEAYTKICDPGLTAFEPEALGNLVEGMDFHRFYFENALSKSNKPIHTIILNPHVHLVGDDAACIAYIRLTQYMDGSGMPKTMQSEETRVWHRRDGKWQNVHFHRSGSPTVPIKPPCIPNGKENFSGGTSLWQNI

[5] = biological target: T1, Serine/threonine-protein kinase 3 (Homo sapiens) (UniProt Q13188); test: Inhibition of MST2 in human HeLa cells lysate at 10 uM pre incubated for 15 mins followed by ADP acyl phosphate probe addition and measured after 10 mins by LC-MS/MS analysis relative to control; assay type: subcellular; conditions: time 25.0 min
T1 sequence (whole entry): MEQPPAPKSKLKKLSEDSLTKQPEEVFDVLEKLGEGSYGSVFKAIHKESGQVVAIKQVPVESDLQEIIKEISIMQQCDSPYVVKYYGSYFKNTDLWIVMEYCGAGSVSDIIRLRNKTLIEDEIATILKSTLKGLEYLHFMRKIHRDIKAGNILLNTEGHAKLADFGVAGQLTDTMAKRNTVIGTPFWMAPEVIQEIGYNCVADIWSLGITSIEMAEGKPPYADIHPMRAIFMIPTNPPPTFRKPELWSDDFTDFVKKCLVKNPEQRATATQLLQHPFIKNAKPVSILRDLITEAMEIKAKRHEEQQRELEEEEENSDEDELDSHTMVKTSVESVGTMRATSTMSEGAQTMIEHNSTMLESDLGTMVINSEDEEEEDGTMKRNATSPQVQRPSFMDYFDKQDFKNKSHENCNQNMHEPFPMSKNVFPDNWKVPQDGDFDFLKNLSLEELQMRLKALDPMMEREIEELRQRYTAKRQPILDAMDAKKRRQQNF

[6] = biological target: T2, EKC/KEOPS complex subunit TP53RK (Homo sapiens) (UniProt Q96S44); test: Inhibition of PRPK in human HeLa cells lysate at 2 uM pre incubated for 15 mins followed by ADP acyl phosphate probe addition and measured after 10 mins by LC-MS/MS analysis relative to control; assay type: subcellular; conditions: time 25.0 min
T2 sequence (whole entry): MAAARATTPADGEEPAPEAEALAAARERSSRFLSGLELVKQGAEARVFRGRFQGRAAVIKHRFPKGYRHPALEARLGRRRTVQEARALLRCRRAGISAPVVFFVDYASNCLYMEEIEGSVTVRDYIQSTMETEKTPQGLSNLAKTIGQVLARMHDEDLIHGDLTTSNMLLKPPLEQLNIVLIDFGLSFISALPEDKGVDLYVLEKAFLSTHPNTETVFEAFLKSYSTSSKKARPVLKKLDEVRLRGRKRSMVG

[7] = biological target: Phosphatidylinositol 4-kinase alpha (Homo sapiens, UniProt P42356); test: Inhibition of PIK4CA in human HeLa cells lysate at 50 uM pre incubated for 15 mins followed by ATP acyl phosphate probe addition and measured after 10 mins by LC-MS/MS analysis relative to control; assay type: subcellular; conditions: time 25.0 min
Chain of Phosphatidylinositol 4-kinase alpha (P42356 whole entry, looked up): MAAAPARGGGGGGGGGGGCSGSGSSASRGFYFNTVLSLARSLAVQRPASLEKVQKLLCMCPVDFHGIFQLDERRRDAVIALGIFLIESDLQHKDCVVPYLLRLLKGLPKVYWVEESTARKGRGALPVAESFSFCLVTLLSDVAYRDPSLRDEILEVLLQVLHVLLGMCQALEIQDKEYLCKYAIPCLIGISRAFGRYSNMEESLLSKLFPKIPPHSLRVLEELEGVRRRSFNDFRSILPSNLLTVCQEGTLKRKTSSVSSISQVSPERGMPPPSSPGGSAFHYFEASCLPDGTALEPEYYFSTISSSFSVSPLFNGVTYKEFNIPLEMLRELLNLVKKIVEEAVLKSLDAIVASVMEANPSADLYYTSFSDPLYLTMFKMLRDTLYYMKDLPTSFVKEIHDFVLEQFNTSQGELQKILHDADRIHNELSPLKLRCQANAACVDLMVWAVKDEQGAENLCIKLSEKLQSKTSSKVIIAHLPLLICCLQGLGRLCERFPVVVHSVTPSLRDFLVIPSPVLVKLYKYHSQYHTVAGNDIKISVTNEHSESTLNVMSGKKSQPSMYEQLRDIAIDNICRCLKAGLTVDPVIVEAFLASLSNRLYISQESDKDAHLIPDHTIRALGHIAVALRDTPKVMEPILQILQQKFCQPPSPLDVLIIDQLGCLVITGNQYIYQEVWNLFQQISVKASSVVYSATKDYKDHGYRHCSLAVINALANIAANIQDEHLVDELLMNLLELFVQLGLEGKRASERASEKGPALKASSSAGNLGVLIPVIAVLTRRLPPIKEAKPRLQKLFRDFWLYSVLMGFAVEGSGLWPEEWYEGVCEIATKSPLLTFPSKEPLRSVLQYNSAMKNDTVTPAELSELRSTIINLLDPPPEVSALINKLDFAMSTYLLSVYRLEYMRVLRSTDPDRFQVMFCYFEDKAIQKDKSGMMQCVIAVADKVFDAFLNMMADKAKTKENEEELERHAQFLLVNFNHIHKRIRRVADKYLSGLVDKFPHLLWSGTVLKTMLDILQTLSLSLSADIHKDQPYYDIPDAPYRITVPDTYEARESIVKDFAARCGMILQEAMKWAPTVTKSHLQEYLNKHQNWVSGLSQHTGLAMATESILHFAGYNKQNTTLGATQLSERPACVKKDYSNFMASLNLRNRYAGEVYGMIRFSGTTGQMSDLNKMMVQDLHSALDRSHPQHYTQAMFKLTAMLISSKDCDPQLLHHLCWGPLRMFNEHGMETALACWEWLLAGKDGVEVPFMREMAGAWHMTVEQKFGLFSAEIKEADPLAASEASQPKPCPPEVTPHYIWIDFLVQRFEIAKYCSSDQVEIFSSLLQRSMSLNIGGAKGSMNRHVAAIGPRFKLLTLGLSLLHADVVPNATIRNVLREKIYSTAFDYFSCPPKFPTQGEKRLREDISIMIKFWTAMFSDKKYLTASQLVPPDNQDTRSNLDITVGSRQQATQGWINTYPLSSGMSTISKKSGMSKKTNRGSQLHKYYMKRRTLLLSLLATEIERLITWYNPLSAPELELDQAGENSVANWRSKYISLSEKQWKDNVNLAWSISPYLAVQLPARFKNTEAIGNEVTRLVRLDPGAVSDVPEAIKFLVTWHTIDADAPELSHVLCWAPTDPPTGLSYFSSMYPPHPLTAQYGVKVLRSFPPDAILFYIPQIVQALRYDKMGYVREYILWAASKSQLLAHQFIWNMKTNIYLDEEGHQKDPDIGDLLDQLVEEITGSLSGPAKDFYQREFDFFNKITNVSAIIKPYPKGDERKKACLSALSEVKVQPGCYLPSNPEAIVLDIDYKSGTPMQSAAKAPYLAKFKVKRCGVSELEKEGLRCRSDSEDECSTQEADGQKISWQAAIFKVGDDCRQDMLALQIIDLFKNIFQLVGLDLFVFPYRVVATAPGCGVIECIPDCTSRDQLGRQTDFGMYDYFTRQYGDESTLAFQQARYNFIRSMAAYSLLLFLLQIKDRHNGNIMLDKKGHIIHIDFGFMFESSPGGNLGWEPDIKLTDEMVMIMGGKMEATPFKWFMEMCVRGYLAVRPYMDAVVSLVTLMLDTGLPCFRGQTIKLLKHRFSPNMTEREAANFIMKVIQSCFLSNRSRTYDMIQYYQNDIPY

[8] = biological target: T3, Serine/threonine-protein kinase Sgk3 (Homo sapiens) (UniProt Q96BR1); test: Inhibition of SGK3 in human HeLa cells lysate at 2 uM pre incubated for 15 mins followed by ATP acyl phosphate probe addition and measured after 10 mins by LC-MS/MS analysis relative to control; assay type: subcellular; conditions: time 25.0 min
T3 sequence (whole entry): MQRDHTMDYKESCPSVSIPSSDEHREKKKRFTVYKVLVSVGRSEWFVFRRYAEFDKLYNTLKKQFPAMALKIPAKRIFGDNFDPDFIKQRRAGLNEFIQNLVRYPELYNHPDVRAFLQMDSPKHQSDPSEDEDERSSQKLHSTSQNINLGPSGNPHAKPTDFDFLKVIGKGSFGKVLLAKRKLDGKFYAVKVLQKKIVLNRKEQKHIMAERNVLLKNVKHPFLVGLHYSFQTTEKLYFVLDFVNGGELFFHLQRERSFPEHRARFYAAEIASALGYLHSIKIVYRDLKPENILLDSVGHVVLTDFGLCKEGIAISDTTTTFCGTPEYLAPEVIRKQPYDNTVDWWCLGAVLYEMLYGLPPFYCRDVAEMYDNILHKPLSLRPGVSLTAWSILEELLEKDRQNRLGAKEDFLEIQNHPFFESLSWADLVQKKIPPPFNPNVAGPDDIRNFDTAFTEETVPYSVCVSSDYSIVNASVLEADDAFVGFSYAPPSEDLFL

[9] = biological target: Cyclin-dependent kinase 11B (Homo sapiens, UniProt P21127); test: Inhibition of PITSLRE in human HeLa cells lysate at 2 uM pre incubated for 15 mins followed by ATP acyl phosphate probe addition and measured after 10 mins by LC-MS/MS analysis relative to control; assay type: subcellular; conditions: time 25.0 min
Chain of Cyclin-dependent kinase 11B (P21127 whole entry): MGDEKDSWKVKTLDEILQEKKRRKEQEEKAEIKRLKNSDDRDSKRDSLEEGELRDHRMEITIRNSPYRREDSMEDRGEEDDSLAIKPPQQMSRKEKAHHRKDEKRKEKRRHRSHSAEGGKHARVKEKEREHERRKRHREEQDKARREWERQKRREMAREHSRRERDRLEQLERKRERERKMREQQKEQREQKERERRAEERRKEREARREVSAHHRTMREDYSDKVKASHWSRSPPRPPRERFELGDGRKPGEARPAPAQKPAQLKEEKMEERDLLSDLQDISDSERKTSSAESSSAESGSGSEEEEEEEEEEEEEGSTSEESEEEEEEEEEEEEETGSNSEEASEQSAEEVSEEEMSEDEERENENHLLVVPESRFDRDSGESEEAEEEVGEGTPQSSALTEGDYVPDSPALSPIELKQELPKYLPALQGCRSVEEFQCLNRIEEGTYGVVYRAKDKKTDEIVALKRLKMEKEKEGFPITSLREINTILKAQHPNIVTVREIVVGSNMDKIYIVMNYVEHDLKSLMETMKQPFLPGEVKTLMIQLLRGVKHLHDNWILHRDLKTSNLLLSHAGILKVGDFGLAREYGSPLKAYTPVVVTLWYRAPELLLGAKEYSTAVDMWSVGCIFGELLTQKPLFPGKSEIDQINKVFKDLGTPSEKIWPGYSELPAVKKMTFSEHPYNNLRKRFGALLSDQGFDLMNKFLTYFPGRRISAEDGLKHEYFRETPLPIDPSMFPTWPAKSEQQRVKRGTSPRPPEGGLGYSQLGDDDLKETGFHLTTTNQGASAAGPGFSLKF

[10] = Inhibition of SRC/FYN/YES in human HeLa cells lysate at 2 uM pre incubated for 15 mins followed by ATP acyl phosphate probe addition and measured after 10 mins by LC-MS/MS analysis relative to control; conditions: 25 min, condition cancer

Chain of Calcium/calmodulin-dependent protein kinase type 1D (Q8IU85 whole entry, the tested form may be a part): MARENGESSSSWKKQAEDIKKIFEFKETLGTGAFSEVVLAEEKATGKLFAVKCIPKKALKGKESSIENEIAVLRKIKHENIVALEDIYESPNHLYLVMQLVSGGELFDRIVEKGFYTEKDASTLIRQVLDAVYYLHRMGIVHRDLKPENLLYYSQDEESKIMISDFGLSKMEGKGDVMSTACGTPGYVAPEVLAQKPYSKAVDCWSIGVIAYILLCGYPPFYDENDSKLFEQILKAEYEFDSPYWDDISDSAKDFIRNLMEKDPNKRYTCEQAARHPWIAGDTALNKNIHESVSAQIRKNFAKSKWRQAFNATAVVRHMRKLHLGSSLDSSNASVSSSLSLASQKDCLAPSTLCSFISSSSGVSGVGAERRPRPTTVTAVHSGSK

CCOc1cc(N2CCC(O)CC2)ccc1Nc1ncc2c(n1)N(C)c1ccccc1C(=O)N2C
IC50 [1]: > 50 µM | IC50 [2]: > 50 µM | IC50 [3]: > 50 µM | inhibition [4]: 10.3% | inhibition [5]: 23.5% | inhibition [6]: 23.1% | inhibition [7]: 58% | inhibition [8]: 15.9% | inhibition [9]: 4.9% | inhibition at 2 µM [10]: -29.7%
